Source: ChEMBL document CHEMBL3046106, “Synthesis and herbicidal activity of diphenyl ether derivatives containing unsaturated carboxylates” (J Agric Food Chem, 2011)

Columns and labels:
[1] = test system: Abutilon theophrasti; test: Herbicidal activity against Abutilon theophrasti (velvetleaf) at 40 g/hm2 postemergent application after 2 weeks; type: functional
Method in brief: (§1)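 Seedlings grown 14 days in the greenhouse; plants uniform in size and stage were chosen. Test compound in acetone sprayed post-emergence at a carrier volume equivalent to 187 L/ha. Plants returned to the greenhouse and watered; untreated plants served as control. Each species scored visually two weeks after application on a 0–100 scale (0 no activity, 100 total control).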

[2] = test system: Abutilon theophrasti; test: Herbicidal activity against Abutilon theophrasti (velvetleaf) at 200 g/hm2 postemergent application after 2 weeks; type: functional; method in brief: as §1
[3] = test system: Abutilon theophrasti; test: Herbicidal activity against Abutilon theophrasti (velvetleaf) at 1000 g/hm2 postemergent application after 2 weeks; type: functional; method in brief: as §1
[4] = test system: Digitaria sanguinalis; test: Herbicidal activity against Digitaria sanguinalis (hairy crabgrass) at 200 g/hm2 postemergent application after 2 weeks; type: functional; method in brief: as §1
[5] = test system: Digitaria sanguinalis; test: Herbicidal activity against Digitaria sanguinalis (hairy crabgrass) at 40 g/hm2 postemergent application after 2 weeks; type: functional; method in brief: as §1
[6] = test system: Digitaria sanguinalis; test: Herbicidal activity against Digitaria sanguinalis (hairy crabgrass) at 1000 g/hm2 postemergent application after 2 weeks; type: functional; method in brief: as §1
[7] = test system: Echinochloa crus-galli; test: Herbicidal activity against Echinochloa crus-galli (barnyard grass) at 40 g/hm2 postemergent application after 2 weeks; type: functional; method in brief: as §1
[8] = test system: Echinochloa crus-galli; test: Herbicidal activity against Echinochloa crus-galli (barnyard grass) at 200 g/hm2 postemergent application after 2 weeks; type: functional; method in brief: as §1
[9] = test system: Echinochloa crus-galli; test: Herbicidal activity against Echinochloa crus-galli (barnyard grass) at 1000 g/hm2 postemergent application after 2 weeks; type: functional; method in brief: as §1
[10] = test system: Abutilon theophrasti; test: Herbicidal activity against Abutilon theophrasti (velvetleaf) at 100 g/hm2 postemergent application after 2 weeks; type: functional; method in brief: as §1
[11] = test system: Digitaria sanguinalis; test: Herbicidal activity against Digitaria sanguinalis (hairy crabgrass) at 100 g/hm2 postemergent application after 2 weeks; type: functional; method in brief: as §1
[12] = test system: Echinochloa crus-galli; test: Herbicidal activity against Echinochloa crus-galli (barnyard grass) at 100 g/hm2 postemergent application after 2 weeks; type: functional; method in brief: as §1
[13] = Crop selectivity index, ratio of LD10 for soybean to LD90 for velvetleaf
[14] = test system: Triticum aestivum; test: Toxicity against Triticum aestivum (wheat) at 400 g/hm2 postemergent application after 2 weeks; type: organism-based; conditions: in vivo, other, 336 h
Method in brief: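 Greenhouse post-emergence test: plants grown 14 days, then chosen for uniform size and stage. Compound dissolved in acetone and sprayed at a carrier volume equivalent to 187 L per hectare, over […]. Untreated plants served as control. Plants were rated two weeks after application on a 0–100 scale (0 no activity, 100 total control).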

[15] = test system: Triticum aestivum; test: Toxicity against Triticum aestivum (wheat) at 100 g/hm2 postemergent application after 2 weeks; type: organism-based; conditions: in vivo, other, 336 h; method in brief: as §1
[16] = test system: Glycine max; test: Toxicity against Glycine max (soybean) at 400 g/hm2 postemergent application after 2 weeks; type: organism-based; conditions: in vivo, other, 336 h; method in brief: as §1
[17] = test system: Glycine max; test: Toxicity against Glycine max (soybean) at 100 g/hm2 postemergent application after 2 weeks; type: organism-based; conditions: in vivo, other, 336 h; method in brief: as §1
[18] = test system: Glycine max; test: Toxicity against Glycine max (soybean) at postemergent application after 2 weeks; type: organism-based; conditions: in vivo, other, 336 h; method in brief: as §1
[19] = test system: Abutilon theophrasti; test: Herbicidal activity against Abutilon theophrasti (velvetleaf) at postemergent application after 2 weeks; type: functional; method in brief: as §1
[20] = test system: Xanthium strumarium; test: Herbicidal activity against Xanthium strumarium (cocklebur) at 100 g/hm2 postemergent application after 2 weeks; type: functional; method in brief: as §1
[21] = test system: Xanthium strumarium; test: Herbicidal activity against Xanthium strumarium (cocklebur) at 400 g/hm2 postemergent application after 2 weeks; type: functional; method in brief: as §1
[22] = test system: Commelina communis; test: Herbicidal activity against Commelina communis (Asiatic dayflower) at 100 g/hm2 post-emergent application after 2 weeks; type: functional; method in brief: as §1
[23] = test system: Commelina communis; test: Herbicidal activity against Commelina communis (Asiatic dayflower) at 400 g/hm2 post-emergent application after 2 weeks; type: functional; method in brief: as §1
[24] = test system: Amaranthus retroflexus; test: Herbicidal activity against Amaranthus retroflexus at 400 g/hm2 postemergent application after 2 weeks; type: functional; method in brief: as §1
[25] = test system: Portulaca oleracea; test: Herbicidal activity against Portulaca oleracea at 400 g/hm2 postemergent application after 2 weeks; type: functional; method in brief: as §1
[26] = test system: Abutilon theophrasti; test: Herbicidal activity against Abutilon theophrasti (velvetleaf) at 400 g/hm2 postemergent application after 2 weeks; type: functional; method in brief: as §1
[27] = test system: Digitaria sanguinalis; test: Herbicidal activity against Digitaria sanguinalis (hairy crabgrass) at 400 g/hm2 postemergent application after 2 weeks; type: functional; method in brief: as §1
[28] = test system: Echinochloa crus-galli; test: Herbicidal activity against Echinochloa crus-galli (barnyard grass) at 400 g/hm2 postemergent application after 2 weeks; type: functional; method in brief: as §1
[29] = test system: Setaria glauca (foxtail); test: Herbicidal activity against Setaria glauca at 400 g/hm2 postemergent application after 2 weeks
[30] = test system: Abutilon theophrasti; test: Herbicidal activity against Abutilon theophrasti (velvetleaf) at 2000 g/hm2 postemergent application after 2 weeks; type: functional; method in brief: as §1
[31] = test system: Digitaria sanguinalis; test: Herbicidal activity against Digitaria sanguinalis (hairy crabgrass) at 2000 g/hm2 postemergent application after 2 weeks; type: functional; method in brief: as §1
[32] = test system: Echinochloa crus-galli; test: Herbicidal activity against Echinochloa crus-galli (barnyard grass) at 2000 g/hm2 postemergent application after 2 weeks; type: functional; method in brief: as §1
[33] = test system: Abutilon theophrasti; test: Herbicidal activity against Abutilon theophrasti (velvetleaf) at 30 g/hm2 postemergent application after 2 weeks; type: functional; method in brief: as §1
[34] = test system: Abutilon theophrasti; test: Herbicidal activity against Abutilon theophrasti (velvetleaf) at 120 g/hm2 postemergent application after 2 weeks; type: functional; method in brief: as §1
[35] = test system: Abutilon theophrasti; test: Herbicidal activity against Abutilon theophrasti (velvetleaf) at 480 g/hm2 postemergent application after 2 weeks; type: functional; method in brief: as §1
[36] = test system: Digitaria sanguinalis; test: Herbicidal activity against Digitaria sanguinalis (hairy crabgrass) at 120 g/hm2 postemergent application after 2 weeks; type: functional; method in brief: as §1
[37] = test system: Digitaria sanguinalis; test: Herbicidal activity against Digitaria sanguinalis (hairy crabgrass) at 30 g/hm2 postemergent application after 2 weeks; type: functional; method in brief: as §1
[38] = test system: Digitaria sanguinalis; test: Herbicidal activity against Digitaria sanguinalis (hairy crabgrass) at 480 g/hm2 postemergent application after 2 weeks; type: functional; method in brief: as §1
[39] = test system: Echinochloa crus-galli; test: Herbicidal activity against Echinochloa crus-galli (barnyard grass) at 30 g/hm2 postemergent application after 2 weeks; type: functional; method in brief: as §1
[40] = test system: Echinochloa crus-galli; test: Herbicidal activity against Echinochloa crus-galli (barnyard grass) at 120 g/hm2 postemergent application after 2 weeks; type: functional; method in brief: as §1
[41] = test system: Echinochloa crus-galli; test: Herbicidal activity against Echinochloa crus-galli (barnyard grass) at 480 g/hm2 postemergent application after 2 weeks; type: functional; method in brief: as §1

| Compound | Activity [1] | Activity [2] | Activity [3] | Activity [4] | Activity [5] | Activity [6] | Activity [7] | Activity [8] | Activity [9] | further results |
| --- | --- | --- | --- | --- | --- | --- | --- | --- | --- | --- |
| COC(=O)/C=C(\C)OC(=O)c1cc(Oc2ccc(C(F)(F)F)cc2Cl)ccc1[N+](=O)[O-] | 25% | 75% | 100% | 80% | 5% | 95% | 15% | 50% | 80% |  |
| O=C(O)c1cc(Oc2ccc(C(F)(F)F)cc2Cl)ccc1[N+](=O)[O-] [ACIFLUORFEN] | 50% | 95% | 100% | 0% | 0% | 10% | 20% | 50% | 90% | Activity [10]: 85%; Activity [11]: 10%; Activity [12]: 25%; Selectivity Index [13]: 3.4; Activity [14]: 15%; Activity [15]: 0%; Activity [16]: 10%; Activity [17]: 5%; LD10 [18]: 461.8 g/hm2; LD90 [19]: 137.4 g/hm2; Activity [20]: 80%; Activity [21]: <70%; Activity [22]: 60%; Activity [23]: <70%; Activity [24]: 95%; Activity [25]: 95%; Activity [26]: 70%; Activity [27]: 70%; Activity [28]: <70%; Activity [29]: <70% |
| C=CCOC(=O)/C=C/COC(=O)c1cc(Oc2ccc(C(F)(F)F)cc2Cl)ccc1[N+](=O)[O-] |  |  | 80% |  |  | 25% |  |  | 30% | Activity [30]: 100%; Activity [31]: 55%; Activity [32]: 60% |
| CCOC(=O)/C=C(\C)OC(=O)c1cc(Oc2ccc(C(F)(F)F)cc2Cl)ccc1[N+](=O)[O-] | 10% | 85% | 100% | 90% | 80% | 98% | 10% | 40% | 60% |  |
| COC(=O)/C=C/COC(=O)c1cc(Oc2ccc(C(F)(F)F)cc2Cl)ccc1[N+](=O)[O-] |  |  |  |  |  |  |  |  |  | Activity [33]: 30%; Activity [34]: 95%; Activity [35]: 100%; Activity [36]: 80%; Activity [37]: 20%; Activity [38]: 90%; Activity [39]: 10%; Activity [40]: 60%; Activity [41]: 80% |
| C=C(COC(=O)c1cc(Oc2ccc(C(F)(F)F)cc2Cl)ccc1Cl)C(=O)OCC | 30% | 100% | 100% | 70% | 40% | 95% | 10% | 20% | 90% |  |
| C/C(=C\C(=O)OC(C)(C)C)OC(=O)c1cc(Oc2ccc(C(F)(F)F)cc2Cl)ccc1[N+](=O)[O-] | 30% | 50% | 75% | 15% | 5% | 40% | 5% | 30% | 45% |  |
